The record followed here is ChEMBL document CHEMBL1147356, “Structure and stereochemistry of pectinolides A-C, novel antimicrobial and cytotoxic 5,6-dihydro-alpha-pyrones from Hyptis pectinata” (1993).

Experiment [1] deals with ZR-75-1. Put plainly: Cytotoxicity against human ZR-75-1 cells after 72 hrs by sulforhodamine B assay. The note with it: ZR-75-1, 72 h, read-out: ED50 (the source's name). Type of experiment: functional. The procedure, abridged:
(§1)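 Log-phase cells treated with five sample concentrations (20.0–0.032 μg/ml) in DMSO for 72 h at 37°, 5% CO₂, 100% humidity. Sulforhodamine B staining quantified cells per well; results given as ED50.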
For orientation: In SRB staining, fixed cells bind dye roughly in proportion to their protein.

The subject of experiment [2] is Staphylococcus aureus. The experiment can be described thus: Antibacterial activity against Staphylococcus aureus ATCC 6538 after overnight incubation at 37 degC by twofold serial dilution technique. Type of experiment: functional. The procedure, abridged:
(§2)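 Twofold broth dilution MIC. Sample at 1 mg/ml in MeOH-H2O (1:1), 0.5 ml added to 4.5 ml nutrient broth, then doubling dilutions from 100 to 0.2 μg/ml. Each tube inoculated to 10⁶ organisms/ml final. Duplicate per organism, with solvent and streptomycin control broths.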

The test system of experiment [3] is SK-MEL-2. The experiment can be described thus: Cytotoxicity against human SK-MEL-2 cells after 72 hrs by sulforhodamine B assay. Type of experiment: functional. The note with it: SK-MEL-2, 72 h, read-out: ED50 (the source's name). The procedure, abridged:
as §1

The subject of experiment [4] is HT-1080. Put plainly: Cytotoxicity against human HT1080 cells after 48 hrs by sulforhodamine B assay. Type of experiment: functional. The note with it: HT-1080, 48 h, read-out: ED50 (the source's name). The procedure, abridged: (§3)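 Log-phase cells exposed to five concentrations (20.0–0.032 μg/ml) of sample in DMSO for 48 h at 37°, 5% CO₂, 100% humidity. Cell quantity per well determined by sulforhodamine B staining; ED50 reported.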

Experiment [5] deals with Bacillus subtilis. The experiment can be described thus: Antibacterial activity against Bacillus subtilis ATCC 6633 at 1 mg/ml after 24 hrs at 37 degC by agar hole-plate diffusion assay. Type of experiment: functional. The note with it: ATCC 6633, 24 h, read-out: IZ. The procedure, abridged: (§4)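 Agar hole-plate diffusion. Agar plates (15 ml) seeded with 1 ml overnight broth culture (10⁶ bacteria/ml); 11 mm holes filled with 100 μl of pure compound at 1 mg/ml. Streptomycin sulfate (1 mg/ml) as positive control. Duplicate per organism, 24 h at 37°. Inhibition zone diameters measured.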

The nature of experiment [6]: Cytotoxicity against human Col2 cells after 72 hrs by sulforhodamine B assay. The note with it: Col2, 72 h, read-out: ED50 (the source's name).
Experiment [7] in a line: Cytotoxicity against human LUC1 cells after 48 hrs by sulforhodamine B assay. Type of experiment: functional. The note with it: LUC1, 48 h, read-out: ED50 (the source's name). The procedure, abridged:
as §3

The nature of experiment [8]: Cytotoxicity against vinblastine-resistant human KBV1 cells after 72 hrs by sulforhodamine B assay. It is filed as functional. The note with it: KB-V1, 72 h, read-out: ED50 (the source's name). The procedure, abridged: as §1
Experiment [9] concerns P388. Put plainly: Cytotoxicity against mouse P388 cells after 48 hrs by sulforhodamine B assay. It is filed as functional. The note with it: P388, 48 h, read-out: ED50 (the source's name). The procedure, abridged: as §3
The test system of experiment [10] is Candida albicans. The experiment can be described thus: Antifungal activity against Candida albicans ATCC 10231 at < 100 ug/ml after 24 hrs at 25 degC by agar hole-plate diffusion assay. Type of experiment: functional, organism-based.
Experiment [11] relates to Pseudomonas aeruginosa. Put plainly: Antibacterial activity against Pseudomonas aeruginosa ATCC 9027 by agar diffusion technique. Type of experiment: functional.
The test system of experiment [12] is Pseudomonas aeruginosa. Put plainly: Antibacterial activity against Pseudomonas aeruginosa ATCC 9027 at < 100 ug/ml after 24 hrs at 37 degC by agar hole-plate diffusion assay. It is filed as functional, organism-based.
Experiment [13] has as its system Staphylococcus aureus. The experiment can be described thus: Antibacterial activity against Staphylococcus aureus ATCC 6538 at 1 mg/ml after 24 hrs at 37 degC by agar hole-plate diffusion assay. It is filed as functional. The note with it: ATCC 6538, 24 h, read-out: IZ. The procedure, abridged:
as §4

Experiment [14] in a line: Cytotoxicity against human BC1 cells after 72 hrs by sulforhodamine B assay. It is filed as functional. The note with it: BC1, 72 h, read-out: ED50 (the source's name). The procedure, abridged: as §1
Experiment [15] relates to Bacillus subtilis. Put plainly: Antibacterial activity against Bacillus subtilis ATCC 6633 after overnight incubation at 37 degC by twofold serial dilution technique. It is filed as functional. The procedure, abridged: as §2
For experiment [16], the system named is A-431. Put plainly: Cytotoxicity against human A431 cells after 72 hrs by sulforhodamine B assay. The note with it: A-431, 72 h, read-out: ED50 (the source's name). It is filed as functional. The procedure, abridged: as §1
For experiment [17], the system named is Escherichia coli. The experiment can be described thus: Antibacterial activity against Escherichia coli ATCC 8739 at < 100 ug/ml after 24 hrs at 37 degC by agar hole-plate diffusion assay. It is filed as functional, organism-based.
Experiment [18] concerns Candida albicans. Put plainly: Antifungal activity against Candida albicans ATCC 10231 by agar diffusion technique. Type of experiment: functional.
The test system of experiment [19] is Escherichia coli. Put plainly: Antibacterial activity against Escherichia coli ATCC 8739 by agar diffusion technique. It is filed as functional.
The subject of experiment [20] is KB. Put plainly: Cytotoxicity against human KB cells after 72 hrs by sulforhodamine B assay. It is filed as functional. The note with it: read-out: ED50 (the source's name). The procedure, abridged: as §1
In experiment [21] the test system is LNCaP. Put plainly: Cytotoxicity against human LNCAP cells after 72 hrs by sulforhodamine B assay. Type of experiment: functional. The note with it: read-out: ED50 (the source's name). The procedure, abridged:
as §1

In brackets after ≈: the same amount, converted by molar mass. Activity calls are given as the source filed them.

Take `CCCC[C@@H](/C=C\[C@@H]1OC(=O)C=C[C@@H]1OC(C)=O)OC(C)=O` [PECTINOLIDE A]: the EC50 in experiment [1] amounted to 3.6 mg/L (≈ 11.6 µM); in experiment [3] it was 0.7 mg/L (≈ 2.26 µM); in [4], 1.7 mg/L (≈ 5.48 µM); in [6], 1 mg/L (≈ 3.22 µM); in experiment [7], 0.9 mg/L (≈ 2.9 µM); in experiment [8], 1.8 mg/L (≈ 5.8 µM). Moreover, the EC50 in experiment [9] was determined as 0.9 mg/L (≈ 2.9 µM); in [14], 1 mg/L (≈ 3.22 µM); in experiment [16], 1.4 mg/L (≈ 4.51 µM); in experiment [20], 1.8 mg/L (≈ 5.8 µM); in [21], 0.7 mg/L (≈ 2.26 µM). For the same compound, the MIC in [2] is 12.5 mg/L (≈ 40.3 µM); in experiment [11], 200 mg/L (≈ 644 µM); in experiment [15] it was 6.25 mg/L (≈ 20.1 µM); in [18], 250 mg/L (≈ 806 µM); in experiment [19], 200 mg/L (≈ 644 µM). The results for the zone of inhibition at 1000 µg/mL in [5] and in [13] were 10 mm and 8 mm, respectively. Also, the result in [10], in [12] and in experiment [17] was inactive.
With `CCCC[C@H](O)/C=C\[C@@H]1OC(=O)C=C[C@@H]1OC(C)=O` [PECTINOLIDE B], the EC50 in [1] came to 1.6 mg/L (≈ 5.96 µM); in experiment [3] it was 2.2 mg/L (≈ 8.2 µM); in [4] it was 2.3 mg/L (≈ 8.57 µM); in [6] it was 1.1 mg/L (≈ 4.1 µM); in experiment [7] it was 3.8 mg/L (≈ 14.2 µM); in experiment [8], 2 mg/L (≈ 7.45 µM). Further, the EC50 was 0.1 mg/L (≈ 0.373 µM) in [9]; 2.5 mg/L (≈ 9.32 µM) in [14]; 0.6 mg/L (≈ 2.24 µM) in experiment [16]; 1.4 mg/L (≈ 5.22 µM) in [20]; 0.9 mg/L (≈ 3.35 µM) in experiment [21]. Also, the MIC in experiment [2] is 100 mg/L (≈ 373 µM); in experiment [11], 300 mg/L (≈ 1120 µM); in [15] it was 25 mg/L (≈ 93.2 µM); in [18], 300 mg/L (≈ 1120 µM); in [19], 300 mg/L (≈ 1120 µM). The zone of inhibition at 1000 µg/mL came out at 6 mm in experiment [5] and 4 mm in experiment [13]. For the same compound, the outcome in experiment [10], in experiment [12] and in [17] was inactive.
Take `CCCC[C@@H](/C=C\[C@@H]1OC(=O)C=C[C@@H]1O)OC(C)=O` [PECTINOLIDE C]: the EC50 in experiment [1] is 1.9 mg/L (≈ 7.08 µM); in [3], 3.3 mg/L (≈ 12.3 µM); in experiment [4] it was 1.8 mg/L (≈ 6.71 µM); in experiment [6], 1.6 mg/L (≈ 5.96 µM); in experiment [7], 2.3 mg/L (≈ 8.57 µM); in [8], 3.2 mg/L (≈ 11.9 µM). Further, the EC50 in [9] turned out to be 2.2 mg/L (≈ 8.2 µM); in experiment [14] it was 2 mg/L (≈ 7.45 µM); in experiment [16], 0.8 mg/L (≈ 2.98 µM); in experiment [20], 1.7 mg/L (≈ 6.34 µM); in experiment [21], 0.8 mg/L (≈ 2.98 µM). The MIC in experiment [2] is 100 mg/L (≈ 373 µM); in experiment [11], above 500 mg/L; in [15], 12.5 mg/L (≈ 46.6 µM); in [18] it was above 500 mg/L; in [19], above 500 mg/L. Besides, the zone of inhibition at 1000 µg/mL was 8 mm in [5] and 4 mm in experiment [13]. In addition, the outcome in [10], in experiment [12] and in [17] was inactive.
Turning to `CN[C@@H]1[C@H](O[C@H]2[C@H](O[C@H]3[C@H](O)[C@@H](O)[C@H](N=C(N)N)[C@@H](O)[C@@H]3N=C(N)N)O[C@@H](C)[C@]2(O)C=O)O[C@@H](CO)[C@H](O)[C@H]1O.CN[C@@H]1[C@H](O[C@H]2[C@H](O[C@H]3[C@H](O)[C@@H](O)[C@H](N=C(N)N)[C@@H](O)[C@@H]3N=C(N)N)O[C@@H](C)[C@]2(O)C=O)O[C@@H](CO)[C@H](O)[C@H]1O.O=S(=O)(O)O.O=S(=O)(O)O.O=S(=O)(O)O` [STREPTOMYCIN SULFATE], the MIC was 6.25 mg/L in experiment [2] and 3.12 mg/L in experiment [15]. Besides, the zone of inhibition at 1000 µg/mL came to 13 mm in [5] and 9 mm in [13].
On to NYSTATIN, for which, in [10], the inhibition zone (IZ) was determined as 7 mm.

One may read the MIC as the smallest concentration in the dilution series that meets the test's criterion for growth inhibition. Lower therefore signals greater potency.
